This is a sample that favours compounds with a hit; in the whole collection about 2.6% have one here.
CHT PAM – human CHT allosteric activation. B-score at 10 µM. Q9GZV3. AID 488977. CHT-expressing cells, membrane potential dye, choline EC20; hits give high values; LV-AA mutant CHT in HEK293 cells. actives 0.49% (n = 310,000);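 active = initial fluorescence not abnormally high and integrated response B-score, plate-corrected, over 3 SD above library mean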
KCC2 mod – modulators of human KCC2 chloride dependent transport | Q9H2X9 | KCC2 cells, thallium flux FluoZin-2 fluorescence | B-score of Tl+ flux slope (higher = more flux/activation; lower = inhibition) at 10 µM | actives 2.2% (n = 190,000) | AID 1456;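 active = thallium flux slope and its plate-corrected score both differing from the plate sample mean at a set confidence after two filtering rounds, in either direction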;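 also: slope of fluorescence scaled to starting intensity during 10 to 20 s after thallium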
Rad51 HR inh – Rad51 (human) homologous recombination inhibition. Q06609. hRad51 DNA strand exchange, fluorescence dequenching. inhibition, % at 10 µM. actives 0.085% (n = 200,000). AID 1385;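 active = inhibition above 40% at the single screening dose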
Target sequence (Q06609 whole entry, looked up): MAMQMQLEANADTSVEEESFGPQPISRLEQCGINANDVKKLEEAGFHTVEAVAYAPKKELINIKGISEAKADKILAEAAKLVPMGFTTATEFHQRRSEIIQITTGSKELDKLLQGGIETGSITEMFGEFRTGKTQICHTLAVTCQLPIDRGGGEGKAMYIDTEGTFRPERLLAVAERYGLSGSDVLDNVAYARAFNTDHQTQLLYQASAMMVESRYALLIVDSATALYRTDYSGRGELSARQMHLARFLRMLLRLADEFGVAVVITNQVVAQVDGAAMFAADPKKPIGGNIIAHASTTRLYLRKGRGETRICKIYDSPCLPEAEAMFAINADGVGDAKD
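System: human Rad51 nucleoprotein filaments preassembled on unlabelled ssDNA. Reagent: labelled 47-mer dsDNA for strand exchange. Schedule: 30-min compound preincubation and 15-min exchange, both room temperature. Measured by: FRET fluorescence dequenching, excitation 485 nm, emission 520 nm. Read-out: Fluorescence-based percent inhibition, control- and blank-normalised. Benchmarks: plate controls and plate blanks.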
CHT inh – inhibits the human high affinity choline transporter | Q9GZV3 | CHT-expressing cells, membrane potential dye, choline response; hits give low values | B-score at 10 µM | actives 0.86% (n = 310,000);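 active = B-score over 3 SD under the library average, and starting fluorescence ratio not unusually high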;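 also: choline stimulus applied at its EC90 after an EC20 pre-addition; B-score computed on integrated fluorescence ratio after choline addition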
CHT act confirm – human CHT activation, confirmatory screen. shares compounds with CHT PAM. CHT-expressing cells, membrane potential dye fluorescence (FDSS); % of choline EC20–EC90 response window; HEK293 expressing CHT LV-AA mutant; choline added at its EC20. activation, % at 10 µM. actives 91% (n = 2,500);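 active = primary screen active, with duplicate mean activation above negative control mean plus 3 SD, cut at about 11% in these data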
HEK293 MP dye – counter-screen for CHT activators: effect in parental HEK293 cells; ratio readout change at 10 µM, hits read low; membrane potential dye fluorescence (FDSS); measured after EC20 choline addition; actives 62% (n = 2,500); shares compounds with CHT PAM;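 active = duplicate-averaged ratio beyond 3 SD from buffer wells, up or down, though filed actives are nearly all decreases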
A number is an active result; – = inactive; · = not tested or not shown.

SMILES	CHT PAM	KCC2 mod	Rad51 HR inh	CHT inh	CHT act confirm	HEK293 MP dye
Cc1ccc(C(=O)Nc2cccnc2)cc1[N+](=O)[O-]	–	–	–	–	·	·
CN(C)c1ccnc(-n2cccc2/C=N/OCc2cccc(F)c2)c1C#N	–	–	–	–	·	·
CCNC(=S)NNC(=O)c1ccccn1	–	–	–	–	·	·
O=C(CCC1CCCCC1)NCCN1C2=NC[C@H](Cc3ccccc3)N2C[C@H]1Cc1ccc(O)cc1	6.8	–	–	–	40	–
C=Cn1cc[n+](CC(=O)c2cccs2)c1	–	·	·	–	·	·
Cc1nc2ccccn2c1C(=O)N/N=C/c1cc(C)n(-c2ccc(Br)cc2)c1C	–	–	–	–	17.9	–
CCCn1c(-c2cccs2)nc2ccccc21	–	–	–	–	·	·
COc1ccc(CN2CCNC(=O)C2CC(=O)N2CCCCO2)c(OC)c1 (stereo unspecified)	–	–	–	–	·	·
C[n+]1c2n(c3ccccc31)N=C(c1cc(C(C)(C)C)c(O)c(C(C)(C)C)c1)CS2	40	–	–	–	66	-36
O=C(NCc1cccnc1)/C(=C\c1ccc(-c2ccc(Cl)c(Cl)c2)o1)S(=O)(=O)c1ccccc1	6.7	–	·	–	14	–
COc1ccc(C)cc1NC(=O)C1CCN(C(=O)c2ccco2)CC1	–	·	·	–	·	·
Cc1cc(C)n2nc(C(=O)N/N=C/c3ccccc3Cl)nc2n1	–	–	–	–	·	·
Cn1nc(C(=O)N2CCCCC2)c2c1-c1ccccc1S(=O)(=O)C2	–	·	·	–	·	·
NC(=Nc1ccccc1)NC(=O)c1nc(Cl)c(N)nc1N	–	·	–	–	·	·
O=C(c1cc(-c2ccc(Br)cc2)on1)N1CCc2ccccc2C1	–	·	·	–	·	·
CC[n+]1c(/C=C/N(C)c2ccccc2)oc2ccccc21	–	–	–	–	52	-30
O=C(CN(Cc1ccccc1Cl)C(=O)c1csnn1)NCCc1ccccc1	–	·	·	–	·	·
O=C(CCc1c[nH]c2ccccc12)NCc1ccc2c(c1)OCO2	–	–	–	–	·	·
Cn1ncc(C#N)c1/N=C/N(Cc1ccccc1)Cc1ccccc1	16	–	–	–	46	–
CC1=NN(c2nc(-c3ccc(C)cc3)cs2)C(=O)C1N=Nc1cccc(C)c1 (stereo unspecified)	–	–	–	–	·	·
C[n+]1cn(/N=C/c2ccccc2)c2ccccc21	6.6	–	·	–	56	-55
CC1CCN(S(=O)(=O)c2ccc3c(ccn3CCC(=O)N3CCCCC3)c2)CC1	–	·	·	–	·	·
COc1cc2c(cc1OC)C(c1ccc(-c3cc(Cl)ccc3Cl)o1)=NCC2	–	–	–	–	·	·
COc1ccc(C)cc1Nc1n[n+](-c2ccccc2)c(-c2ccc(C(=O)O)cc2)s1	–	·	·	–	·	·
O=C(NCC(c1cccs1)N1CCc2ccccc21)c1ccccc1 (stereo unspecified)	–	·	·	–	·	·
SMILES	CHT PAM	KCC2 mod	Rad51 HR inh	CHT inh	CHT act confirm	HEK293 MP dye
Cc1ccc(N(C(=O)Cn2nnc(-c3ccc(F)cc3)n2)C(C(=O)NC(C)(C)C)c2ccncc2)cc1 (stereo unspecified)	–	–	–	–	·	·
CN(C)CCC1CCN(c2cc(C#N)c(C#N)cc2[N+](=O)[O-])CC1	7.2	–	·	–	58	-64
N#Cc1c(NCCN)nc(-c2ccco2)c2c1CCCC2	–	–	–	–	39	-73
CCN(C(=O)COc1cccc2cccnc12)C1CCS(=O)(=O)C1 (stereo unspecified)	–	–	–	–	52	-38
O=C1CN(C(=O)c2c(F)cccc2F)C(c2ccc(F)cc2)c2cc(Br)ccc2N1 (stereo unspecified)	–	·	·	–	·	·
CC[n+]1c(/C=C/Nc2ccccc2)oc2ccccc21	–	–	–	–	41	-35
O=C1CCc2cc(S(=O)(=O)NC(Cc3ccccc3)C(=O)NCCC3=CCCCC3)ccc2N1 (stereo unspecified)	–	·	–	–	·	·
CCCn1c(=O)c2ccccc2n2c(SCC(=O)c3ccccc3)nnc12	–	·	–	–	·	·
CCOC(=O)C1=C(C)NC(C)=C(C(=O)OCC)C1c1sccc1C	–	·	–	–	·	·
c1ccc2c(N3CCOCC3)nc(N3CCOCC3)nc2c1	12	–	–	–	48	-86
CCCC(C)NC(=O)CN1C(=O)c2cccc3cccc1c23 (stereo unspecified)	–	·	·	–	·	·
CC[n+]1c(/C=C/c2ccc(OC(C)=O)c(OC)c2)ccc2ccccc21	7.2	·	·	–	45	-74
N#CC(C#N)=C1c2cc(S(N)(=O)=O)ccc2-c2ccc(S(N)(=O)=O)cc21	·	–	–	·	·	·
CN(C(=O)COC(=O)c1cc(S(=O)(=O)N2CCOCC2)ccc1Cl)C1CCS(=O)(=O)C1 (stereo unspecified)	–	·	·	–	·	·
Cc1cc(=O)n2nc(-c3ccccc3)sc2c1C#N	6.4	–	–	–	29	-27
Cc1c(O)ccc2c(CN3CCN(CCO)CC3)cc(=O)oc12	17	–	·	–	66	-70
CN(C)c1nc(N)c(C(=O)N=C(N)N)nc1Cl	8.7	·	–	–	56	-39
CCOC(=O)c1cn(CC)c2ccc(Br)cc2c1=O	–	–	–	–	44	-36
Cn1c(N)c(C(=O)COc2ccc(C#N)cc2)c(=O)n(C)c1=O	–	–	–	–	38	-36
CC[n+]1c(/C=C/c2cc([N+](=O)[O-])ccc2O)ccc2ccccc21	–	·	·	–	17	-52
COc1ccc(C(=O)N2CCC(C(=O)O)CC2)c2ccccc12	–	·	·	–	·	·
CC1C(=O)C(C)C(c2ccc(Cl)cc2)NC1c1ccc(Cl)cc1 (stereo unspecified)	–	·	·	–	·	·
COc1ccc(C(=O)NNC(=S)NC(=O)c2ccc(F)cc2)cc1Br	–	·	·	–	·	·
COc1ccc(CCc2nnc(CCC(=O)NCc3cc(C(C)C)no3)o2)cc1	–	–	–	–	·	·
COC(=O)c1cc2c(ccn2-c2ccc(F)cc2)n1CC(C)C	–	–	–	–	24	–
SMILES	CHT PAM	KCC2 mod	Rad51 HR inh	CHT inh	CHT act confirm	HEK293 MP dye
COC(=O)CSc1nnc(CNc2ccc(Cl)cc2)n1-c1ccccc1	–	–	–	–	·	·
N#CC(C#N)=C1c2cc(S(=O)(=O)NCCO)ccc2-c2ccc(S(=O)(=O)NCCO)cc21	9.5	–	–	–	54	-52
CCOC(=O)c1cn(CC)c2cc(Cl)c([N+](=O)[O-])cc2c1=O	7.5	–	–	–	46	-49
CCC(C)NC(=O)Cn1c(-c2ccccc2)cc(C(C)=O)c1C (stereo unspecified)	–	–	–	–	·	·
CCN1c2ccccc2-c2nc3ccccc3n2C1c1cccs1 (stereo unspecified)	7.4	–	–	–	45	–
CCc1cccc(C)c1NC(=O)Cn1nc(C)n2cccc2c1=O	–	·	·	–	·	·
